Assay results reported in ChEMBL document CHEMBL1125826, “Synthesis and biological activity of 5-amino- and 5-hydroxyquinolones, and the overwhelming influence of the remote N1-substituent in determining the structure-activity relationship” (1991).
In brackets after ≈: the same amount, converted by molar mass.

Tests used:
Format in all cases: functional
[1] = system: Pseudomonas aeruginosa; experiment: Antibacterial activity was determined against gram negative organism, Pseudomonas aeruginosa UI-18; conditions: Pseudomonas aeruginosa; read-out: MIC
In short: (§1)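 MIC (µg/mL) by standard microtitration against a panel of 10 Gram-positive and Gram-negative organisms; values averaged from multiple experiments.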

[2] = molecular target: DNA gyrase (Escherichia coli) (UniProt P0AES6+P0AES4); experiment: Minimum inhibitory concentration against Escherichia coli DNA-gyrase in supercoiling assay
[3] = system: Bacteria; experiment: MIC ratio measured as the mean MICs of gram-negative bacteria
In short: (§2)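 Geometric mean of the microtitration MICs (µg/mL) over the Gram-negative organisms, and separately over the Gram-positive organisms, of the 10-strain panel; individual MICs averaged from multiple experiments.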

[4] = system: Streptococcus pyogenes; experiment: Antibacterial activity was determined against gram positive organism, Streptococcus pyogenes C203; conditions: Streptococcus pyogenes; read-out: MIC; in short: as §1
[5] = system: Enterobacter cloacae; experiment: Antibacterial activity was determined against gram negative organism, Enterobacter cloacae MA2646; conditions: Enterobacter cloacae; read-out: MIC
[6] = system: Escherichia coli; experiment: The in vivo potency was determined in female charles river CD-1 mice infected with Escherichia coli after peroral administration; conditions: for ED50: Escherichia coli, po, read-out: PD50
In short: (§3)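 Acute lethal systemic infection in female CD-1 mice, 16 mice per route; single dose given orally by gavage at the time of challenge; median protective dose (PD50, mg/kg) determined.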

[7] = system: Streptococcus pneumoniae; experiment: Antibacterial activity was determined against gram positive organism, Streptococcus pneumoniae SV-1; conditions: Streptococcus pneumoniae; read-out: MIC; in short: as §1
[8] = system: Bacteria; experiment: Antibacterial activity was determined against gram negative organism, Providencia rettgeri. M1771; conditions: Bacteria; read-out: MIC; in short: as §1
[9] = system: Staphylococcus aureus; experiment: Antibacterial activity was determined against gram positive organism, Staphylococcus aureus H228; conditions: Staphylococcus aureus; read-out: MIC; in short: as §1
[10] = system: Escherichia coli; experiment: Antibacterial activity was determined against gram negative organism, Escherichia coli vogel; conditions: Escherichia coli; read-out: MIC; in short: as §1
[11] = system: Klebsiella pneumoniae; experiment: Antibacterial activity was determined against gram negative organism, Klebsiella pneumoniae MGH-2; conditions: Klebsiella pneumoniae; read-out: MIC; in short: as §1
[12] = system: Staphylococcus aureus; experiment: Antibacterial activity was determined against gram positive organism, Staphylococcus aureus UC76; in short: as §1
[13] = system: Enterococcus faecalis; experiment: Antibacterial activity was determined against gram positive organism, Streptococcus faecalis MGH-2; conditions: Enterococcus faecalis; read-out: MIC; in short: as §1
[14] = system: Escherichia coli; experiment: The in vivo potency was determined in female charles river CD-1 mice infected with Escherichia coli after sc administration; conditions: Escherichia coli, sc; read-out: PD50
In short: (§4)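 Acute lethal systemic infection in female CD-1 mice, 16 mice per route; single subcutaneous dose given at the time of challenge; median protective dose (PD50, mg/kg) determined.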

[15] = system: Bacteria; experiment: MIC ratio measured as the mean MICs of gram-positive bacteria; in short: as §2
[16] = system: Streptococcus pyogenes; experiment: The in vivo potency was determined in female charles river CD-1 mice infected with Streptococcus pyogenes after peroral administration; conditions: Streptococcus pyogenes, po; read-out: PD50; in short: as §3
[17] = system: Streptococcus pyogenes; experiment: The in vivo potency was determined in female charles river CD-1 mice infected with Streptococcus pyogenes after sc administration; conditions: Streptococcus pyogenes, sc; read-out: PD50; in short: as §4
[18] = Staphylococcus aureus, read-out: MIC

Compound | MIC [1] [µg/mL] | MIC [2] [µg/mL] | Geometric mean MIC over Gram-negative bacteria (µg/mL) [3] | MIC [4] [µg/mL] | MIC [5] [µg/mL] | PD50 [6] [mg/kg] | MIC [7] [µg/mL] | MIC [8] [µg/mL] | MIC [9] [µg/mL] | MIC [10] [µg/mL] | MIC [11] [µg/mL] | MIC [12, 18] [µg/mL] | MIC [13] [µg/mL] | ED50 [14] [mg/kg] | Geometric mean MIC over Gram-positive bacteria (µg/mL) [15] | ED50 [16] [mg/kg] | ED50 [6] [mg/kg] | ED50 [17] [mg/kg] | MIC [12] [µg/mL]
CC1CN(c2c(F)cc3c(=O)c(C(=O)O)cn(C4CC4)c3c2F)CC(C)N1 (centres undefined) | 0.4 (≈ 1.06 µM) | 2.5 (≈ 6.62 µM) | 0.11 | 0.4 (≈ 1.06 µM) | 0.05 (≈ 0.132 µM) | 0.8 | 0.4 (≈ 1.06 µM) | 0.2 (≈ 0.53 µM) | 0.2 (≈ 0.53 µM) | 0.05 (≈ 0.132 µM) | 0.1 (≈ 0.265 µM) | 0.05 (≈ 0.132 µM) | 0.4 (≈ 1.06 µM) | 0.4 | 0.23 | – | – | – | –
CC1CN(c2cc3c(c(N)c2F)c(=O)c(C(=O)O)cn3C2CC2)CCN1 (centres undefined) | 0.4 (≈ 1.11 µM) | 0.5 (≈ 1.39 µM) | 0.058 | 0.2 (≈ 0.555 µM) | 0.025 (≈ 0.0694 µM) | – | 0.1 (≈ 0.277 µM) | 0.1 (≈ 0.277 µM) | 0.2 (≈ 0.555 µM) | 0.013 (≈ 0.0361 µM) | 0.025 (≈ 0.0694 µM) | 0.05 (≈ 0.139 µM) | 0.2 (≈ 0.555 µM) | 0.4 | 0.13 | 66 | 2 | 21 | –
Nc1c(F)c(N2CCC(N)C2)cc2c1c(=O)c(C(=O)O)cn2C1CC1 (centres undefined) | 0.4 (≈ 1.15 µM) | 2 (≈ 5.77 µM) | 0.038 | 0.05 (≈ 0.144 µM) | 0.013 (≈ 0.0375 µM) | – | 0.025 (≈ 0.0722 µM) | 0.05 (≈ 0.144 µM) | 0.1 (≈ 0.289 µM) | 0.013 (≈ 0.0375 µM) | 0.025 (≈ 0.0722 µM) | 0.025 (≈ 0.0722 µM) | 0.05 (≈ 0.144 µM) | 0.7 | 0.044 | 110 | 8 | 6 | –
CCNCC1CCN(c2c(F)c(N)c3c(=O)c(C(=O)O)cn4c3c2OCC4C)C1 (centres undefined) | 12.5 (≈ 30.9 µM) | 7.5 (≈ 18.5 µM) | 2.09 | 0.1 (≈ 0.247 µM) | 1.6 (≈ 3.96 µM) | – | 0.4 (≈ 0.989 µM) | 3.1 (≈ 7.66 µM) | 0.8 (≈ 1.98 µM) | 0.8 (≈ 1.98 µM) | 0.8 (≈ 1.98 µM) | 0.1 (≈ 0.247 µM) | 0.4 (≈ 0.989 µM) | 8 | 0.26 | – | > 100 | – | –
O=C(O)c1cn(C2CC2)c2c(Cl)c(N3CCNCC3)c(F)cc2c1=O | 0.4 (≈ 1.09 µM) | 0.5 (≈ 1.37 µM) | 0.066 | 0.2 (≈ 0.547 µM) | 0.025 (≈ 0.0683 µM) | – | 0.1 (≈ 0.273 µM) | 0.1 (≈ 0.273 µM) | 0.1 (≈ 0.273 µM) | 0.025 (≈ 0.0683 µM) | 0.05 (≈ 0.137 µM) | 0.05 (≈ 0.137 µM) | 0.4 (≈ 1.09 µM) | 0.4 | 0.13 | – | 0.8 | – | –
CCNCC1CCN(c2cc3c(c(N)c2F)c(=O)c(C(=O)O)cn3C2CC2)C1 (centres undefined) | 0.8 (≈ 2.06 µM) | 1 (≈ 2.57 µM) | 0.26 | 0.1 (≈ 0.257 µM) | 0.1 (≈ 0.257 µM) | – | 0.05 (≈ 0.129 µM) | 0.8 (≈ 2.06 µM) | 0.2 (≈ 0.515 µM) | 0.1 (≈ 0.257 µM) | 0.2 (≈ 0.515 µM) | 0.025 (≈ 0.0644 µM) | 0.025 (≈ 0.0644 µM) | 3 | 0.057 | – | 90 | – | –
CCNCC1CCN(c2c(F)c(N)c3c(=O)c(C(=O)O)cn(C4CC4)c3c2Cl)C1 (centres undefined) | 1.6 (≈ 3.78 µM) | 1 (≈ 2.36 µM) | – | 0.025 (≈ 0.0591 µM) | 0.2 (≈ 0.473 µM) | – | 0.025 (≈ 0.0591 µM) | 0.8 (≈ 1.89 µM) | 0.1 (≈ 0.236 µM) | 0.1 (≈ 0.236 µM) | 0.4 (≈ 0.946 µM) | – | 0.1 (≈ 0.236 µM) | 3 | – | 31 | 32 | 4 | 0.025 (≈ 0.0591 µM)
CC1COc2c(N3CCC(N)C3)c(F)c(N)c3c(=O)c(C(=O)O)cn1c23 (centres undefined) | 1.6 (≈ 4.42 µM) | 2.5 (≈ 6.9 µM) | 0.8 | 1.6 (≈ 4.42 µM) | 0.8 (≈ 2.21 µM) | – | 0.8 (≈ 2.21 µM) | 1.6 (≈ 4.42 µM) | 0.8 (≈ 2.21 µM) | 0.4 (≈ 1.1 µM) | 0.4 (≈ 1.1 µM) | 0.2 (≈ 0.552 µM) | 0.8 (≈ 2.21 µM) | 23 | 0.7 | – | > 100 | – | –
NC1CCN(c2cc3c(c(O)c2F)c(=O)c(C(=O)O)cn3C2CC2)C1 (centres undefined) | 0.2 (≈ 0.576 µM) | 1 (≈ 2.88 µM) | 0.038 | 0.1 (≈ 0.288 µM) | 0.025 (≈ 0.072 µM) | – | 0.05 (≈ 0.144 µM) | 0.05 (≈ 0.144 µM) | 0.1 (≈ 0.288 µM) | 0.013 (≈ 0.0374 µM) | 0.025 (≈ 0.072 µM) | 0.013 (≈ 0.0374 µM) | 0.2 (≈ 0.576 µM) | 0.4 | 0.066 | – | 3 | – | –
